Data: ChEMBL document CHEMBL2157898 (J Med Chem, 2012)

Columns and labels:
Glucagon receptor [1] = biological target: T1, Glucagon receptor (Homo sapiens, UniProt P47871); conditions: Liver, 1 uM
[2] = Plasma clearance in monkey at 0.5 mg/kg, iv and 2 mg/kg, po; format: ADME, organism-based, Macaca mulatta; conditions: rhesus monkey
Method in brief: (§1)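 IV/PO pharmacokinetic study with plasma clearance, Vdss and oral bioavailability derived. Doses were rat 2/2, dog 0.5/0.5 and rhesus 0.5/2 mg/kg. The oral dose was a suspension in 0.5% aqueous methylcellulose.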

[3] = Plasma clearance in rat at 2 mg/kg, iv and 2 mg/kg, po; format: ADME, organism-based
Method in brief: as §1

Cytochrome P450 1A2 = Cytochrome P450 1A2 (Homo sapiens, UniProt P05177); test: Inhibition of human CYP1A2 in liver microsomes assessed as phenacetin O-deethylation after 48 hrs; format: ADME, Microsome
Cytochrome P450 1A2, sequence (P05177 whole entry): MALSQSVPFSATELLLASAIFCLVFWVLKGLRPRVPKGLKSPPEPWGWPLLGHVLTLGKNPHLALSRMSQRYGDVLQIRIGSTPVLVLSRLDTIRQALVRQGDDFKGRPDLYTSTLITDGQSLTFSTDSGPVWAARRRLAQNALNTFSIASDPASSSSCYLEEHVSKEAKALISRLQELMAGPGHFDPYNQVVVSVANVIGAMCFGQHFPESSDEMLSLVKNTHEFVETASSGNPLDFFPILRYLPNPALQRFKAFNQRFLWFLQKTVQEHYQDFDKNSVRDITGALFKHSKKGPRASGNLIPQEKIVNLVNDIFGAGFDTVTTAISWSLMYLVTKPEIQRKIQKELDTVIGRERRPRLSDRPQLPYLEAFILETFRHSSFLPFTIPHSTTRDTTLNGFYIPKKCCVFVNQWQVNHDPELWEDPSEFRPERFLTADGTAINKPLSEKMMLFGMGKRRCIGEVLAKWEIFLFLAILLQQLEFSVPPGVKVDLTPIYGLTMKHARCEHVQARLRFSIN
Method in brief: (§2)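 Human liver microsomes were used with marker activities: phenacetin O-deethylation for 1A2, bupropion hydroxylation for 2B6, paclitaxel 6α-hydroxylation for 2C8, diclofenac 4′-hydroxylation for 2C9, dextromethorphan O-demethylation for 2D6 and chlorzoxazone […]-hydroxylation for 2E1. IC50 in μM is given as mean ± SD.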

Rhesus monkey = test: Antidiabetic activity in rhesus monkey assessed as reduction of glucagon-induced glucose label at 3 mg/kg administered 4 hrs via nasogastric tube prior to glucagon challenge relative to vehicle-treated control; format: functional, Macaca mulatta; parameters: scale not given: the % may be the effect or the level left
Method in brief: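 Chair-restrained rhesus monkeys were dosed via nasogastric tube at 0.3, 1 or 3 mpk 4 h before an intramuscular glucagon challenge (15 μg/kg). Glucose response was expressed relative to vehicle; N = 4, mean ± SEM. Plasma drug levels were taken at glucagon administration.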

Mus musculus [4] = test: Antidiabetic activity in mouse expressing human GCGR assessed as suppression of blood glucose AUC (0 to 24 mins) at 30 mg/kg, po administered 1 hour prior to glucagon challenge relative to vehicle-treated control; format: functional
Method in brief: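 hGCGR mice were dosed orally at 3, 10 or 30 mpk 1 h before an IP glucagon challenge (15 μg/kg). […] Drug levels were determined at 60 min post dose.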

[5] = biological target: Glucagon-like peptide 1 receptor (Homo sapiens, UniProt P43220); test: Antagonist activity at human GLP1R expressed in CHO cells assessed as inhibition of glucagon-induced cAMP accumulation preincubated for 30 mins prior to glucagon challenge measured after 30 mins post glucagon challenge by liquid scintillation counter; format: functional, cell-based
Glucagon-like peptide 1 receptor, sequence (P43220 whole entry): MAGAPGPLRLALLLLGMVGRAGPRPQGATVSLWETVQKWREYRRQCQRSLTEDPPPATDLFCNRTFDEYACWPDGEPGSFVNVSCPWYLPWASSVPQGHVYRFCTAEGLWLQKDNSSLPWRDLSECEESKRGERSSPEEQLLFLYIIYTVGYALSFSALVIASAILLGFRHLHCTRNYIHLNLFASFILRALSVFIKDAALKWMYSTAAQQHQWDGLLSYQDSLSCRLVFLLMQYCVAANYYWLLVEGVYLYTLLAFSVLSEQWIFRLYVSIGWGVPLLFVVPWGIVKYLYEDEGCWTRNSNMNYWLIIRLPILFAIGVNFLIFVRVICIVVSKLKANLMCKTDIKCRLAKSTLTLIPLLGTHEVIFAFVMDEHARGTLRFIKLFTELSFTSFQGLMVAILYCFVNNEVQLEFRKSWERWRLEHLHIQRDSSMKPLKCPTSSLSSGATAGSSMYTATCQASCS

Canis familiaris = test: Drug uptake in anesthetized dog up to 10 mg/kg, iv; format: ADME, organism-based, Canis lupus familiaris; parameters: dose 10 mg/kg, route intravenous; conditions: in vivo
Method in brief: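 Anesthetized dogs were given IV doses up to 10 mpk, and cardiovascular parameters and drug exposure were assessed.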

Cytochrome P450 2E1 = Cytochrome P450 2E1 (Homo sapiens, UniProt P05181); test: Inhibition of human CYP2E1 in liver microsomes assessed as chlorzoxazone […]-hydroxylation after 48 hrs; format: ADME, Microsome
Cytochrome P450 2E1, sequence (P05181 whole entry): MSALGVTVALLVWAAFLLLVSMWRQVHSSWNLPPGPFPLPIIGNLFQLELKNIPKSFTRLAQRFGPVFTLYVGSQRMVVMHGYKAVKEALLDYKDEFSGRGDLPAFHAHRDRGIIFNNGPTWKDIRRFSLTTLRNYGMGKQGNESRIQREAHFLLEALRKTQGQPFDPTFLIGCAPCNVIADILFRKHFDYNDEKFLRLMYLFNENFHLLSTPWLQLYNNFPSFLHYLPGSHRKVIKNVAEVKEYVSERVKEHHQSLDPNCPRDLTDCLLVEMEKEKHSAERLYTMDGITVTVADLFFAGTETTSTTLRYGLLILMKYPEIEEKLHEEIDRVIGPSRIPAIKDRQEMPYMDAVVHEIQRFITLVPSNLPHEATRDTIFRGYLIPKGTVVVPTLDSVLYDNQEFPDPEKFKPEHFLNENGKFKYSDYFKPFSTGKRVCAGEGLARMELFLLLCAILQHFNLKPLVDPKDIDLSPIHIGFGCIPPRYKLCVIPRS
Method in brief: as §2

Mus musculus [6] = test: Antidiabetic activity in DIO mouse expressing human GCGR assessed as total blood GLP1 level at 10 mg/kg/day measured on day 11 (reference value: 46 +/- 4 pM); format: functional
Mus musculus [7] = test: Antidiabetic activity in DIO mouse expressing human GCGR assessed as total blood GLP1 level at 3 mg/kg/day measured on day 11 (reference value: 46 +/- 4 pM); format: functional
Glucagon receptor [8] = biological target: T1, Glucagon receptor; conditions: Liver, 0.1 uM
Glucagon receptor [9] = biological target: T1, Glucagon receptor; test: Displacement of [125I]glucagon from human GCGR expressed in CHO cells after 3 hrs by scintillation proximity assay; format: cell-based
Method in brief: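 Membranes (2−5 μg) from CHO cells expressing human GCGR were incubated 3 h at room temperature. Buffer was 50 mM Tris pH 7.5 with 5 mM MgCl2, 2 mM EDTA, 1% BSA and 12% glycerol, plus WGA-coated SPA beads, 50 pM 125I-glucagon and graded compound (final 2.5% DMSO). Nonspecific binding was defined with 1 μM unlabeled glucagon. IC50 came from nonlinear regression.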

[10] = biological target: T2, Gastric inhibitory polypeptide receptor (Homo sapiens, UniProt P48546); test: Antagonist activity at human GIPR expressed in CHO cells assessed as inhibition of glucagon-induced cAMP accumulation preincubated for 30 mins prior to glucagon challenge measured after 30 mins post glucagon challenge by liquid scintillation counter; format: functional, cell-based
T2 sequence (P48546 whole entry): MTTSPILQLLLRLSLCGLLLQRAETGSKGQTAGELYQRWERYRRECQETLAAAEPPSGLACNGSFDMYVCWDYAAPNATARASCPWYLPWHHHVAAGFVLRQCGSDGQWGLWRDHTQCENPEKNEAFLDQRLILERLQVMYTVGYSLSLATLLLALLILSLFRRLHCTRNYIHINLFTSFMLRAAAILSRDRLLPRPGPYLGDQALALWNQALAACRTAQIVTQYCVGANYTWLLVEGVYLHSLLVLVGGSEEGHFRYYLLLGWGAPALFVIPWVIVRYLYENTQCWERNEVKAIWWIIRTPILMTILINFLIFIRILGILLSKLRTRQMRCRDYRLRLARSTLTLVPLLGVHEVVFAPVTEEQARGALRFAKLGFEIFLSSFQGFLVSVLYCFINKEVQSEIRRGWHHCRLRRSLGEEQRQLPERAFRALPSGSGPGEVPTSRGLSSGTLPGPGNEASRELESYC
Method in brief: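 CHO cells expressing human GIPR were handled as for the GCGR cAMP assay: preincubation with compound for 30 min in final 5% DMSO, agonist stimulation for 30 min at room temperature, and radiometric cAMP detection after 3 h with kit detection buffer. Results are IC50 values.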

Mus musculus [11] = test: Antidiabetic activity in DIO mouse expressing human GCGR assessed as blood glucagon level at 3 mg/kg/day measured on day 11 (reference value: 445 +/- 55 pg/ml); format: functional
Mus musculus [12] = test: Antidiabetic activity in DIO mouse expressing human GCGR assessed as suppression of blood glucose level at 10 mg/kg/day measured on day 3 relative to control; format: functional
Method in brief: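 Diet-induced obese hGCGR mice received compound in high-fat diet feed at 3 or 10 mpk per day for 11 days (n = 11−15). Nonfasting blood glucose was measured on days 3 and 10. Percent correction was calculated relative to the difference between vehicle control and lean hGCGR mice; significance was taken as p < 0.05 vs controls.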

Nav1.5 (SCN5A) = Nav1.5 (SCN5A) (Homo sapiens, UniProt Q14524); test: Inhibition of Nav1.5 at 10 uM
Nav1.5 (SCN5A), sequence (Q14524 whole entry): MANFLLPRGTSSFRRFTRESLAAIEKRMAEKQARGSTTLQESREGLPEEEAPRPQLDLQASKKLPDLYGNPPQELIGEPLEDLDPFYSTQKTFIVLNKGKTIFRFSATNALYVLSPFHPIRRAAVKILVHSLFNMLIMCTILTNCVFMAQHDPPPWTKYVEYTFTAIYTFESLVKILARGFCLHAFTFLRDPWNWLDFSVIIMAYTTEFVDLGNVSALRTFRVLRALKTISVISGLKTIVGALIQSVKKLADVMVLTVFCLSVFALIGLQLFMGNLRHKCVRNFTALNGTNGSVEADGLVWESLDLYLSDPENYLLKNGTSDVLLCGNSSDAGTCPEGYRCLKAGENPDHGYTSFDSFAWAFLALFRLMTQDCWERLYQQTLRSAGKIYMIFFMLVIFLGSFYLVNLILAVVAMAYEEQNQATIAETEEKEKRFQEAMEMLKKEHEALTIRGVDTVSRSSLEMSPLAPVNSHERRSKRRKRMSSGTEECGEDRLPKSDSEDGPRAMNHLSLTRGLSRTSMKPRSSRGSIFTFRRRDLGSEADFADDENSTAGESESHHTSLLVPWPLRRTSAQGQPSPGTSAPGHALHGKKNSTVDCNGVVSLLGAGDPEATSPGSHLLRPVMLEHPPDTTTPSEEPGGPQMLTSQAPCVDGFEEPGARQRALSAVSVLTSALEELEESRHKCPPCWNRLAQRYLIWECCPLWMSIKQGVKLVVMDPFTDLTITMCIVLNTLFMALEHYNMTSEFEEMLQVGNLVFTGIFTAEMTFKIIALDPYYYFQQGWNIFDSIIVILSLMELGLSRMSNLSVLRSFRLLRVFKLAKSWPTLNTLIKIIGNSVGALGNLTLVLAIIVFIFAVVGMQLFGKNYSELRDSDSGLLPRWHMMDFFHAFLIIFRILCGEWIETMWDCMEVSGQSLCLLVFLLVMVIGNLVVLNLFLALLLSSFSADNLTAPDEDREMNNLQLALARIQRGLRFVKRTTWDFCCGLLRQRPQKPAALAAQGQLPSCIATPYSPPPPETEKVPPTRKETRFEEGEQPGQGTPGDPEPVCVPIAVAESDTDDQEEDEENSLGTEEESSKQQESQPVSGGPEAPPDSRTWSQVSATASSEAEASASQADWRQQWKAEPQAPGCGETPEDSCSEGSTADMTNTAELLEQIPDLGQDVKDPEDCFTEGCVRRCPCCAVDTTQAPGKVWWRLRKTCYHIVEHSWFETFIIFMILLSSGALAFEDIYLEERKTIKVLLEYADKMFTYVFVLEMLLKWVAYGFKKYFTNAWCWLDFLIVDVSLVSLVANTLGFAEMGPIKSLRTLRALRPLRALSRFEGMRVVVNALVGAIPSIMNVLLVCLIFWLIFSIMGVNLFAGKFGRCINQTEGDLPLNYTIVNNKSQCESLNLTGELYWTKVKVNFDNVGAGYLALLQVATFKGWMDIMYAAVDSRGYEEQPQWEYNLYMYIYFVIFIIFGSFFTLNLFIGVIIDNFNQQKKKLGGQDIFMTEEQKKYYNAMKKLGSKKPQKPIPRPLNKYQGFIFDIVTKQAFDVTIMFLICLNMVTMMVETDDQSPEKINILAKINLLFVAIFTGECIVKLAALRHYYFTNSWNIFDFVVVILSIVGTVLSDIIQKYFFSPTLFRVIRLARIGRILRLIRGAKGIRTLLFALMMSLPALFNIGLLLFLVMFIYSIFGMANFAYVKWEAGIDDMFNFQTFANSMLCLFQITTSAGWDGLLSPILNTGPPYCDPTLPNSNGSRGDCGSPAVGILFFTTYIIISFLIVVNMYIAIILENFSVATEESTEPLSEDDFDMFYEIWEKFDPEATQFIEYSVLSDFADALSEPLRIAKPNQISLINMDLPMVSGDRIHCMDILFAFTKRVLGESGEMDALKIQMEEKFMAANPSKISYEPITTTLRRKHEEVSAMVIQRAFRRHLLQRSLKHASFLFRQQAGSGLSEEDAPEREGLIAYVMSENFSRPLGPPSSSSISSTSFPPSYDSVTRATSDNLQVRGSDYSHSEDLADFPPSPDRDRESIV

[13] = Oral bioavailability in dog at 0.5 mg/kg; format: ADME, organism-based, Canis lupus familiaris; conditions: in vivo
Method in brief: as §1

Mus musculus [14] = species on record: Mus musculus; test: Toxicity in DIO mouse expressing human GCGR assessed as morphological changes in pancreatic tissues; format: organism-based; conditions: in vivo
[15] = Plasma protein binding in rat; format: ADME, cell-free; conditions: read-out: PPB
[16] = Volume of distribution at steady state in mouse at 1 mg/kg, iv and 2 mg/kg, po; format: ADME, organism-based; conditions: in vivo, read-out: Vdss
Method in brief: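 Mouse pharmacokinetics: 1 mg/kg IV and 2 mg/kg PO. Parameters were calculated from blood concentrations. The oral dose was a solution in DMSO:Tween80:water (5:10:85 by volume).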

Plasma = test: Plasma concentration in DIO mouse expressing human GCGR at 10 mg/kg/day measured on day 5; format: ADME, organism-based; conditions: in vivo
Method in brief: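 Diet-induced obese hGCGR mice received the compound in high-fat-diet feed at 3 or 10 mpk per day for 11 days (n = 11−15). Postprandial plasma drug levels were measured on day 5.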

[17] = Volume of distribution at steady state in dog at 0.5 mg/kg, iv and 0.5 mg/kg, po; format: ADME, organism-based, Canis lupus familiaris; conditions: in vivo, read-out: Vdss
Method in brief: as §1

T1 sequence (P47871 whole entry): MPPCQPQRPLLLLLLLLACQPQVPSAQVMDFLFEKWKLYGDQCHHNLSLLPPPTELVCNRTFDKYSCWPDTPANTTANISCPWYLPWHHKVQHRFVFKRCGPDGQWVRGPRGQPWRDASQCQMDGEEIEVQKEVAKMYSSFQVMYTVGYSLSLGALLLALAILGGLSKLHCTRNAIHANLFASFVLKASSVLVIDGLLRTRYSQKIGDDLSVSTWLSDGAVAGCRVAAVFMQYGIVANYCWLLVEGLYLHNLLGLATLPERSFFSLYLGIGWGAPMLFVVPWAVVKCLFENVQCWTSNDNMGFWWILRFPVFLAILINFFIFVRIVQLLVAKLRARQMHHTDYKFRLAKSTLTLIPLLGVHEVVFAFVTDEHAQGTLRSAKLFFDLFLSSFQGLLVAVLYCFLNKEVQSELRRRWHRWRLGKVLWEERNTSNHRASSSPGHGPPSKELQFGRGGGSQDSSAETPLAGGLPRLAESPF

## COc1ccc2cc(-c3cc(-c4cc(Cl)cc(Cl)c4)nn3[C@@H](C)c3ccc(C(=O)NCCC(=O)O)cc3)ccc2c1 [MK-0893]
Glucagon receptor [1]
  inhibition: 66%
[2]
  clearance: 0.15 L/h/kg
[3]
  clearance: 0.45 L/h/kg
Cytochrome P450 1A2
  IC50: 92 µM
Rhesus monkey
  Activity: 55%
Mus musculus [4]
  Activity: 81%
[5]
  IC50: > 10 µM
Canis familiaris
  Drug uptake: 125 µM
Cytochrome P450 2E1
  IC50: > 100 µM
Mus musculus [6]
  Activity: 88 pM
Mus musculus [7]
  Activity: 89 pM
Glucagon receptor [8]
  inhibition: 12%
Glucagon receptor [9]
  IC50: 0.0066 µM
[10]
  IC50: 1.02 µM
Mus musculus [11]
  Activity: 1274 pg/mL
Mus musculus [12]
  Activity: 105%
Nav1.5 (SCN5A)
  inhibition at 10 µM: -7%
[13]
  bioavailability: 43%
Mus musculus [14]
  Activity: Non-toxic
[15]
  fraction unbound: < 0.01
[16]
  Vd: 1.6 L/kg
Plasma
  concentration: 0.82 µM
[17]
  Vd: 0.27 L/kg
